Results reported in ChEMBL document CHEMBL3797175, “Discovery of 6-(difluoro(6-(4-fluorophenyl)-[1,2,4]triazolo[4,3-b][1,2,4]triazin-3-yl)methyl)quinoline as a highly potent and selective c-Met inhibitor” (Eur J Med Chem, 2016).
Calls of active or inactive are those of the source. No cut-off for these calls is given here.

Columns and labels:
[1] = Volume of distribution at steady state in Sprague-Dawley rat at 2 mg/kg, iv administered as single dose; format: ADME, organism-based; conditions: in vivo, read-out: Vdss
Outline: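 Male Sprague-Dawley rats (n=3), single dose. IV 2 mg/kg in 1% DMA/9% Cremophor/90% saline; PO 10 mg/kg in 0.5% CMC-Na. For one compound, IV 10 mg/kg in DMSO/Tween 80/PEG40 and PO 10 mg/kg in 10% DMSO/5% Tween 80/85% saline.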

[2] = Half life in Sprague-Dawley rat at 2 mg/kg, iv administered as single dose; format: ADME, organism-based; conditions: in vivo
Outline: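 Male Sprague Dawley rats (n=3), single dose. iv 2 mg/kg in 1% DMA/9% Cremophor/90% saline. po 10 mg/kg in 0.5% CMC-Na. Where iv was 10 mg/kg: 10% DMSO/10% Tween 80/80% (40% PEG40); po in that case in 10% DMSO/5% Tween 80/85% saline.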

[3] = Antitumor activity against human EBC1 cells xenografted in athymic nude mouse assessed as tumor growth inhibition at 12.5 mg/kg, po bid for 21 days measured twice a week during compound dosing relative to control; format: functional; conditions: EBC-1, po, 504 h, read-out: TGI
Outline: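 Nude mice bearing s.c. tumours. Cells were first grown s.c. to 700–800 mm³, then 1.5 mm³ fragments were transplanted s.c. into the right flank. Mice were randomised at 100–200 mm³ (n=6 treated, n=12 vehicle) and dosed orally twice daily for 21 days. Caliper measurement twice weekly; TV = length×width²/2. TGI taken on the final day versus vehicle; Student's t test.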

[4] = Selectivity ratio of IC50 for human SNU1 cells to IC50 for human MKN45 cells; format: ADME, cell-based; conditions: mkn-45
[5] = biological target: T1, Hepatocyte growth factor receptor (Homo sapiens, UniProt P08581); experiment: Inhibition of c-Met phosphorylation at Tyrosine 1234 in human EBC1 cells at 10 nM after 1 hr by Western blot analysis; format: cell-based
Outline: (§1)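 EBC-1 or MKN45 cells treated with compound 1 h at 37 °C without HGF, then lysed in 1× SDS sample buffer. Lysates run on 10% SDS-PAGE and transferred to nitrocellulose. Probed with antibodies to c-Met, phospho-c-Met, phospho-ERK1/2, phospho-AKT, AKT and GAPDH, then HRP secondary. ECL detection.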

[6] = biological target: T1, Hepatocyte growth factor receptor; experiment: Inhibition of c-Met in human EBC1 cells assessed as reduction in ERK phosphorylation at Tyrosine 204 at 10 nM after 1 hr by Western blot analysis; format: cell-based; outline: as §1
[7] = biological target: T1, Hepatocyte growth factor receptor; experiment: Inhibition of c-Met in human MKN45 cells assessed as reduction in ERK phosphorylation at Threonine 202 at 10 nM after 1 hr by Western blot analysis; format: cell-based; conditions: MKN-45; outline: as §1
[8] = biological target: T1, Hepatocyte growth factor receptor; experiment: Inhibition of c-Met in HGF stimulated human U87MG cells assessed as reduction in ERK phosphorylation at Threonine 202 at 10 nM after 1 hr by Western blot analysis; format: cell-based; conditions: U-87MG ATCC
Outline: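 U87MG cells serum-starved 24 h, treated 1 h at 37 °C, then stimulated with HGF 100 ng/mL for 15 min. Lysed in SDS buffer, run on 10% SDS-PAGE and immunoblotted for phospho-ERK1/2 and phospho-AKT; ECL detection.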

[9] = biological target: T1, Hepatocyte growth factor receptor; experiment: Inhibition of c-Met phosphorylation at Tyrosine 1235 in human EBC1 cells at 10 nM after 1 hr by Western blot analysis; format: cell-based; outline: as §1
786-0 = experiment: Antiproliferative activity against human 786-0 cells after 72 hrs by SRB or MTT assay; format: functional, cell-based; conditions: 786-0, 72 h
Outline: (§2)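 Cells seeded, exposed next day to a range of concentrations for 72 h. Growth read by sulforhodamine B or MTT. IC50 from four-parameter concentration-response fit. Each concentration tested at least in triplicate, with at least 2 experiments.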

NCI-H596 = experiment: Antiproliferative activity against human NCI-H596 cells after 72 hrs by SRB or MTT assay; format: functional, cell-based; conditions: NCI-H596, 72 h; outline: as §2
[10] = Antiproliferative activity against human NCI-H3122 cells after 72 hrs by SRB or MTT assay; format: functional, cell-based; conditions: NCI-H3122, 72 h; outline: as §2
[11] = Antiproliferative activity against human MGC803 cells after 72 hrs by SRB or MTT assay; format: functional, cell-based; conditions: MGC-803, 72 h; outline: as §2
MDA-MB-231 = experiment: Antiproliferative activity against human MDA-MB-231 cells after 72 hrs by SRB or MTT assay; format: functional, cell-based; conditions: MDA-MB-231, 72 h; outline: as §2
[12] = biological target: T1, Hepatocyte growth factor receptor; experiment: Inhibition of c-Met in human NCI-H441 cells assessed as inhibition of HGF-induced cell invasion after 24 hrs by crystal violet staining based microscopic analysis
Outline: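 NCI-H441 cells, 1.5×10^5 in serum-free medium, placed in upper Transwell chamber (8 µm pores; Matrigel-coated for invasion). Lower chamber serum-free medium ± HGF 100 ng/mL, with compound. After 24 h at 37 °C, non-migrated cells removed. Traversed cells stained with 0.1% crystal violet 15 min and imaged in 5 fields per filter. Three independent experiments.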

[13] = Selectivity ratio of IC50 for human PANC1 cells to IC50 for human MKN45 cells; format: ADME, cell-based; conditions: panc-1
Outline: (§3)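 Each cell line was seeded in 96-well plates, then exposed the next day to a range of compound concentrations for 72 h. Growth was read by SRB or MTT assay, and IC50 was fitted by a four-parameter concentration-response curve. Each concentration was run at least in triplicate, in at least 2 experiments. BaF3/TPR-Met are murine pre-B BaF3 cells transfected with TPR-MET cDNA and selected in puromycin.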

[14] = Selectivity ratio of IC50 for human HCT116 cells to IC50 for human EBC1 cells; format: ADME, cell-based; conditions: hct-116
Outline: (§4)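 Both IC50s in each ratio come from one proliferation assay. Cells were seeded and exposed the next day to a range of concentrations for 72 h, then read by SRB or MTT. IC50s were fitted by four-parameter concentration–response, with each concentration at least in triplicate and at least 2 experiments. BaF3/TPR-Met is murine pre-B BaF3 transfected with TPR-MET and puromycin-selected.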

[15] = Selectivity ratio of IC50 for human NCI-H596 cells to IC50 for human EBC1 cells; format: ADME, cell-based; outline: as §4
[16] = Selectivity ratio of IC50 for human NCI-H596 cells to IC50 for human MKN45 cells; format: ADME, cell-based; conditions: mkn-45; outline: as §4
[17] = Selectivity ratio of IC50 for human NCI-H596 cells to IC50 for mouse BAF3 cells expressing TPR-MET; format: ADME, cell-based; outline: as §4
[18] = Selectivity ratio of IC50 for human NCI-H460 cells to IC50 for human MKN45 cells; format: ADME, cell-based; outline: as §4
[19] = Selectivity ratio of IC50 for human NCI-H226 cells to IC50 for mouse BAF3 cells expressing TPR-MET; format: ADME, cell-based; outline: as §4
[20] = Selectivity ratio of IC50 for human Calu3 cells to IC50 for human MKN45 cells; format: ADME, cell-based; conditions: mkn-45; outline: as §4
[21] = Selectivity ratio of IC50 for human SGC7901 cells to IC50 for mouse BAF3 cells expressing TPR-MET; format: ADME, cell-based; outline: as §3
[22] = Selectivity ratio of IC50 for human BGC823 cells to IC50 for human MKN45 cells; format: ADME, cell-based; conditions: bgc-823; outline: as §4

T1 sequence (P08581 whole entry): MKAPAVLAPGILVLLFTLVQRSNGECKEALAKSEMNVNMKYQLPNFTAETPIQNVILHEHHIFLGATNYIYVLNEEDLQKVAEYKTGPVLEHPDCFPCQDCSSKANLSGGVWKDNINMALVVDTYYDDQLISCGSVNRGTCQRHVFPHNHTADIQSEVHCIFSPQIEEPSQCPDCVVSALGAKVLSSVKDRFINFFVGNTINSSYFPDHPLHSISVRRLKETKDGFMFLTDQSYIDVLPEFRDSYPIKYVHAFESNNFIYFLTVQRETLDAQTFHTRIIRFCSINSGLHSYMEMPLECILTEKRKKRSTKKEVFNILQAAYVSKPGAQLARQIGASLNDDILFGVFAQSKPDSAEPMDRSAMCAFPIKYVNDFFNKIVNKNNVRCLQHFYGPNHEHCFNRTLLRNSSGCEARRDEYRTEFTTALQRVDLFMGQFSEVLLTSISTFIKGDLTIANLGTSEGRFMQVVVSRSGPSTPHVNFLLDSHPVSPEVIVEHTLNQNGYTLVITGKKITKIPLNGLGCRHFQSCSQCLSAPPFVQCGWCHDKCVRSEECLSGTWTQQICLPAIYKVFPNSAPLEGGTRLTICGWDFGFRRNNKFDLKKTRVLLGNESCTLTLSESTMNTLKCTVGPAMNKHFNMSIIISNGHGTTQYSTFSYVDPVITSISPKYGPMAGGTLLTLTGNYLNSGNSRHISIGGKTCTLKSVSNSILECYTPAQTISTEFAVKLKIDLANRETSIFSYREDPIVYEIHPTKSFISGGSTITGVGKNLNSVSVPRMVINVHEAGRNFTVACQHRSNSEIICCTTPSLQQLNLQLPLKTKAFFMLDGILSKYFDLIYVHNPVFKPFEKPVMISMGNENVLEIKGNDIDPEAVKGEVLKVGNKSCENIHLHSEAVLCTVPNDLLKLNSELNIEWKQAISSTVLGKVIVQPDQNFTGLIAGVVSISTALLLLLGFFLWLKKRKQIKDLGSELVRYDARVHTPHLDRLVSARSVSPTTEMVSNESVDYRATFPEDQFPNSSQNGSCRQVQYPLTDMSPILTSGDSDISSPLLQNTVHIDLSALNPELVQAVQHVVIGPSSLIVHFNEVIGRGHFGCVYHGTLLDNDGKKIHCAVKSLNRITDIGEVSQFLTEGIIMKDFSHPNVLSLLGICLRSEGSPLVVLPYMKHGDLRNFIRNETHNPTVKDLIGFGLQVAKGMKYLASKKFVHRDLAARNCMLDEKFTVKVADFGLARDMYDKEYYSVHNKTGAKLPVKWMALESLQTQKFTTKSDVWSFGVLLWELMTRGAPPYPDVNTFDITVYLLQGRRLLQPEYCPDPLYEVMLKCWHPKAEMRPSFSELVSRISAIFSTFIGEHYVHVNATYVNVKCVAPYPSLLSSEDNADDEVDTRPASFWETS

Vd [1]: 4.89 L/kg | half-life [2]: 1.23 h | inhibition [5]: Active | inhibition [6]: Active | inhibition [7]: Active | inhibition [8]: Active | inhibition [9]: Active | IC50 (786-0): > 10 µM | IC50 (NCI-H596): > 10 µM | IC50 (MDA-MB-231): > 10 µM | inhibition [12]: Dose-dependent effect
Compound: Fc1ccc(-c2cnc3nnc(C(F)(F)c4ccc5ncccc5c4)n3n2)cc1
inhibition in vivo at 12.5 mg/kg [3]: 75.6% | Ratio IC50 [4]: 10000 | IC50 [10]: > 10 µM | IC50 [11]: > 10 µM | Ratio IC50 [13]: 10000 | Ratio IC50 [14]: 10000 | Ratio IC50 [15]: 10000 | Ratio IC50 [16]: 10000 | Ratio IC50 [17]: 10000 | Ratio IC50 [18]: 10000 | Ratio IC50 [19]: 10000 | Ratio IC50 [20]: > 10000 | Ratio IC50 [21]: > 10000 | Ratio IC50 [22]: > 10000
